Measurements as given in ChEMBL document CHEMBL1148705, “Sponge-derived fijianolide polyketide class: further evaluation of their structural and cytotoxicity properties” (J Med Chem, 2007).
Calls of active or inactive are those of the source. The rule behind the calls is not given here.

Assays:
MC-38 [1] = assay: Cytotoxicity against mouse C38 cells at 100 ug/disk by disk diffusion method; type: functional
How it was run: (§1)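 Soft agar colony formation assay with compound applied by disk diffusion; cell lines: murine L1210 leukemia and C38 colon, human HCT-116 colon, H-125 lung, CEM leukemia, normal hematopoietic CFU-GM. Differential cytotoxicity given as zone-unit differential between a solid tumor line and leukemia (ΔSL) or normal cells (ΔSN).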

L1210 [2] = assay: Cytotoxicity against mouse L1210 cells at 100 ug/disk by disk diffusion method; type: functional; how it was run: as §1
[3] = Cytotoxicity against human H116 cells at 100 ug/disk by disk diffusion method; type: functional; how it was run: as §1
[4] = Cytotoxicity against human H125 cells at 100 ug/disk by disk diffusion method; type: functional; how it was run: as §1
HCT-116 [5] = assay: Increase in microtubule density in human HCT116 up to 50 uM; type: functional, cell-based
How it was run: (§2)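 Cell-based screen for disruption of interphase and mitotic microtubules, tested at concentrations up to 50 µM; scored for microtubule density, bundling, circular mitotic spindles, micronucleation and other nuclear changes.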

HCT-116 [6] = assay: Formation of circular mitotic spindles in human HCT116 up to 50 uM; type: functional, cell-based; how it was run: as §2
HCT-116 [7] = assay: Effect on micronucleation in human HCT116 up to 50 uM; type: functional, cell-based; how it was run: as §2
MDA-MB-435 = assay: Cytotoxicity against human MDA-MB-435 cells after 48 hrs by SRB assay; conditions: MDA-MB-435, 48 h
HCT-116 [8] = assay: Cytotoxicity against human HCT116 cells after 72 hrs by trypan blue viable cell count; conditions: HCT-116, 72 h
L1210 [9] = assay: Cytotoxicity against mouse L1210 cells at 30 ug/disk by disk diffusion method; type: functional; how it was run: as §1
MC-38 [10] = assay: Cytotoxicity against mouse C38 cells at 30 ug/disk by disk diffusion method; type: functional; how it was run: as §1
[11] = Cytotoxicity against human H116 cells at 30 ug/disk by disk diffusion method; type: functional; how it was run: as §1
[12] = Cytotoxicity against human H125 cells at 30 ug/disk by disk diffusion method; type: functional; how it was run: as §1
HCT-116 [13] = assay: Formation of thick bundles of microtubule stabilization in human HCT116 cells at 2 to 20 uM; type: functional, cell-based
HCT-116 [14] = assay: Abnormal circular mitotic spindles formation in human HCT116 cells at 2 to 20 uM; type: functional, cell-based
HCT-116 [15] = assay: Antitumor activity against HCT116 bearing SCID mice at 12.5 mg/kg bolus iv after 9 days relative to control; type: functional, Homo sapiens
How it was run: (§3)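 SCID mice were implanted subcutaneously with 10^6 HCT-116 cells and pooled, 5 per group. Dosing started 3 days after inoculation: daily iv tail-vein bolus for 5 days, 0.25 mL of 1 or 2 mg/mL (about 12.5 or 25 mg/kg/day) in DMSO/cremophor/propylene glycol/saline vehicle. Tumor weight and body weight were followed to day 30, and %T/C was calculated versus untreated controls.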

L1210 [16] = assay: Cytotoxicity against mouse L1210 cells at 9 ug/disk by disk diffusion method; type: functional
How it was run: (§4)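 Disk diffusion soft agar colony formation assay using solid tumor lines (murine colon C38, human colon HCT-116, human lung H125), leukemia lines (murine L1210, human CEM) and normal CFU-GM cells. Results are inhibition zones in zone units. Differential cytotoxicity is the zone difference between solid tumor and leukemia cells (ΔSL) or normal cells (ΔSN).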

MC-38 [17] = assay: Cytotoxicity against mouse C38 cells at 36 ug/disk by disk diffusion method; type: functional; how it was run: as §4
[18] = Cytotoxicity against human H116 cells at 9 ug/disk by disk diffusion method; type: functional; how it was run: as §4
[19] = Cytotoxicity against human H125 cells at 9 ug/disk by disk diffusion method; type: functional; how it was run: as §4
CCRF-CEM [20] = assay: Cytotoxicity against human CEM cells at 36 ug/disk by disk diffusion method; type: functional; how it was run: as §4
[21] = Cytotoxicity against human CFU-GM cells at 9 ug/disk by disk diffusion method; type: cell-based; how it was run: as §4
HCT-116 [22] = assay: Increase in microtubule density in human HCT116 cells at 20 uM; type: functional, cell-based
HCT-116 [23] = assay: Formation of thick bundles of microtubule stabilization in human HCT116 cells at 20 uM; type: functional, cell-based
HCT-116 [24] = assay: Antitumor activity against HCT116 bearig SCID mouse assessed as tumor weight at 25 mg/kg, iv after 30 mins; type: functional, Homo sapiens
HCT-116 [25] = assay: Cytotoxicity against human HCT116 cells assessed as cell kill at 10 ng/mL after 24 hrs; type: functional
How it was run: (§5)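 Clonogenic assay. HCT-116 cells were seeded at 200 to 20 000 per 60 mm dish in RPMI + 10% FBS, then given drug at 1 mg/mL and 10-fold dilutions. Exposure was 2 h or 24 h followed by drug-free medium, or continuous. Dishes were incubated 7 days and stained with methylene blue; colonies of ≥50 cells were counted and normalized to untreated control. Experiments were repeated to span 100–0.1% survival.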

HCT-116 [26] = assay: Cytotoxicity against human HCT116 cells assessed as cell kill at 1.2 ng/mL after 168 hrs; type: functional; how it was run: as §5
[27] = Drug level in HCT116 bearing SCID mice plasma at 25 mg/kg, iv after 1 min; type: ADME, organism-based; design: dose 25 mg/kg, route intravenous; conditions: mouse
How it was run: (§6)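 SCID mice bearing subcutaneous HCT-116 tumors (~100 mg) got a single iv dose of 0.5 mg/mouse (25 mg/kg) in 0.25 mL. Vehicle: 10 mg/mL DMSO stock mixed 1:1 with cremophor/propylene glycol (60:40), then diluted 20-fold in saline. Plasma was taken from individual mice at 1, 15, 30 min and 1, 2, 6, 24 h. Drug was extracted by solid-phase extraction and measured by C18 HPLC with UV detection at 218 nm.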

[28] = Drug level in HCT116 bearing SCID mice plasma at 25 mg/kg, iv after 2 hrs; type: ADME, organism-based; design: dose 25 mg/kg, route intravenous; conditions: mouse; how it was run: as §6
[29] = Drug level in HCT116 bearing SCID mice plasma at 25 mg/kg, iv after 24 hrs; type: ADME, organism-based; design: dose 25 mg/kg, route intravenous; conditions: mouse; how it was run: as §6
HCT-116 [30] = assay: Antitumor activity against HCT116 bearig SCID mouse assessed as tumor weight at 25 mg/kg, iv after 24 hrs; type: functional, Homo sapiens
HCT-116 [31] = assay: Antitumor activity against HCT116 bearing SCID mice at 25 mg/kg bolus iv after 11 days relative to control; type: functional, Homo sapiens; how it was run: as §3
HCT-116 [32] = assay: Survival of human HCT116 cells at 5 ng/mL after 168 hrs; type: functional; conditions: HCT-116, 168 h, read-out: Survival; how it was run: as §5
L1210 [33] = assay: Cytotoxicity against mouse L1210 cells at 40 ug/disk by disk diffusion method; type: functional; how it was run: as §1
MC-38 [34] = assay: Cytotoxicity against mouse C38 cells at 40 ug/disk by disk diffusion method; type: functional; how it was run: as §1
[35] = Cytotoxicity against human H116 cells at 40 ug/disk by disk diffusion method; type: functional; how it was run: as §1
[36] = Cytotoxicity against human H125 cells at 40 ug/disk by disk diffusion method; type: functional; how it was run: as §1
CCRF-CEM [37] = assay: Cytotoxicity against human CEM cells at 40 ug/disk by disk diffusion method; type: functional; how it was run: as §1
[38] = Cytotoxicity against human CFU-GM cells at 40 ug/disk by disk diffusion method; type: cell-based; how it was run: as §1

For `C=C1C[C@H](C)C[C@@H]2CC=C[C@@H](C/C=C\C(=O)O[C@H]3C[C@@H](O[C@H]3/C=C/[C@@H]3CC(C)=CC(=O)O3)[C@@H](O)[C@@H](O)C1)O2` [FIIJIANOLIDE D], the Activity (MC-38 [1]) was 150 Zone units, the Activity (L1210 [2]) was 0 Zone units and the Activity [3] was 0 Zone units. For the same molecule, the Activity [4] was 0 Zone units, the Activity (HCT-116 [5]) was “inactive” and the Activity (HCT-116 [6]) was “inactive”. The Activity (HCT-116 [7]) was “inactive”, the IC50 (MDA-MB-435) was 21.4 µM and the IC50 (HCT-116 [8]) was 1900 nM.
Work on `C=C1C[C@H](C)C[C@@H]2CC=C[C@@H](C/C=C\C(=O)O[C@H]3C[C@@H](O[C@H]3/C=C/[C@@H]3CC(C)=CCO3)[C@@H](O)[C@@H](O)C1)O2` [FIJIANOLIDE A] yielded an Activity (L1210 [9]) of 150 Zone units, an Activity (MC-38 [10]) of 0 Zone units and an Activity [11] of 100 Zone units. It also gave an Activity [12] of 50 Zone units, an IC50 (MDA-MB-435) of 20.2 µM and an IC50 (HCT-116 [8]) of 9700 nM.
With `C=C1C[C@H](C)C[C@@H]2CC=C[C@@H](C/C=C\C(=O)O[C@H]([C@@H](O)/C=C/[C@@H]3CC(C)=CCO3)C[C@@H]3O[C@H]3[C@@H](O)C1)O2` [FIJIANOLIDE B] the Activity (HCT-116 [13]) was “Active”, the Activity (HCT-116 [14]) was “Active” and the Activity (HCT-116 [15]) was 80%. The Activity (L1210 [16]) was 500 Zone units, the Activity (MC-38 [17]) was 800 Zone units and the Activity [18] was 700 Zone units. The Activity [19] was 250 Zone units, the Activity (CCRF-CEM [20]) was >1000 Zone units and the Activity [21] was 550 Zone units. The Activity (HCT-116 [22]) was “Active”, the Activity (HCT-116 [23]) was “inactive” and the Activity (HCT-116 [24]) was 4.7 µg/mg. The Activity (HCT-116 [25]) was 90%, the Activity (HCT-116 [26]) was 90% and the concentration at 1 min [27] was 160 µg/mL. The concentration at 2 h [28] was 1000 ng/mL, the concentration at 24 h [29] was 200 µg/mL and the Activity (HCT-116 [30]) was 2.8 µg/mg. The Activity (HCT-116 [31]) was 11%, the viability at 0.005 µg/mL (HCT-116 [32]) was 0.01% and the IC50 (MDA-MB-435) was 0.007 µM. For the same molecule, the IC50 (HCT-116 [8]) was 3 nM.
`C=C1C[C@H](C)C[C@@H]2CC=C[C@@H](C/C=C\C(=O)OC([C@@H](O)/C=C/[C@@H]3CC(C)=CC(=O)O3)C[C@@H]3O[C@H]3[C@@H](O)C1)O2` (stereo partly drawn) [FIJIANOLIDE E] showed an Activity (L1210 [33]) of 350 Zone units, an Activity (MC-38 [34]) of 400 Zone units and an Activity [35] of 500 Zone units. For the same molecule, the Activity [36] was 400 Zone units, the Activity (CCRF-CEM [37]) was 550 Zone units and the Activity [38] was 500 Zone units. For the same molecule, the Activity (HCT-116 [5]) was “Active”, the Activity (HCT-116 [6]) was “Active” and the Activity (HCT-116 [7]) was “Active”. For the same molecule, the IC50 (MDA-MB-435) was 1.3 µM and the IC50 (HCT-116 [8]) was 700 nM.
